We go through 16 molecules from ChEMBL document CHEMBL1144585, “Synthesis and evaluation of N-acetyl-L-tyrosine based compounds as PPARalpha selective activators” (Eur J Med Chem, 2007).

The target of assay [1] is T1, Peroxisome proliferator-activated receptor alpha (Homo sapiens) (UniProt Q07869).
T1 sequence (whole entry): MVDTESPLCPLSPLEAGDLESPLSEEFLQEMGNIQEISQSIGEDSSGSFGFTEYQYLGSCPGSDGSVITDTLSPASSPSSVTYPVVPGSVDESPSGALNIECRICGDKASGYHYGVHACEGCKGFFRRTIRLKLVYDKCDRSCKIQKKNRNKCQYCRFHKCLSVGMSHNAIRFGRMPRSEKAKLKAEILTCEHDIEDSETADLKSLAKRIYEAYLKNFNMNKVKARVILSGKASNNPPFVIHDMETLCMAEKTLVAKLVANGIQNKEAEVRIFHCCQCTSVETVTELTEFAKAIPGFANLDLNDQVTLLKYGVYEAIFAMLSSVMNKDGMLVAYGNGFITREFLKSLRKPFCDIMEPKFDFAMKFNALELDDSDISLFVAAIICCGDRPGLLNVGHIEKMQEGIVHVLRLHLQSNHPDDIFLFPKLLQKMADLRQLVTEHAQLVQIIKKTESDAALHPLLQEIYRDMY
Description: Agonist activity at human recombinant PPARalpha at 50 uM by GAL4 transactivation assay relative to control. Type of assay: functional. Summed up: (§1)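 Cell-based transcription assay: cells transfected with a GAL4–PPAR chimeric receptor expression plasmid, with luciferase gene activation as the read-out. PPARα was tested at 50 µM against WY 14,643 as the reference. PPARγ was tested at 30 µM against rosiglitazone as the reference. Values are fold activation at the same concentration.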

Assay [2] concerns the target T2, Peroxisome proliferator-activated receptor gamma (Homo sapiens) (UniProt P37231).
T2 sequence (whole entry): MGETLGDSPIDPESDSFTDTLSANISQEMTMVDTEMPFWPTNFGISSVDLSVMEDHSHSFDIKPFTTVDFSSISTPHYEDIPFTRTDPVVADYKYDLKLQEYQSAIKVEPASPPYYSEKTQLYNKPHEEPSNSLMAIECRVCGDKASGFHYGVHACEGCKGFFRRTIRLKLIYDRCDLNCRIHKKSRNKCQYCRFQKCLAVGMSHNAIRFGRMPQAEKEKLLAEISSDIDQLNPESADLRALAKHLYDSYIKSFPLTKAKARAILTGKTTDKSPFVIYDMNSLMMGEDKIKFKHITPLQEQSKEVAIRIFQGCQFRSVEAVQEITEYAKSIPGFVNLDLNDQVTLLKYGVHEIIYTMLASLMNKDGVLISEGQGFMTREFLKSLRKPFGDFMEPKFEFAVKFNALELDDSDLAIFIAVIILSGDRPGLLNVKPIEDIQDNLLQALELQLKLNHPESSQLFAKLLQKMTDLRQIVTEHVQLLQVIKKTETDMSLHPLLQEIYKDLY
Description: Agonist activity at human recombinant PPARgamma at 30 uM by GAL4 transactivation assay relative to control. It counts as functional. The method in brief: as §1

Consider `CC(=O)N[C@@H](Cc1ccc(OCc2ccc(Cl)cc2)cc1)C(=O)O`, for which the Fold change in assay [1] is 3; in assay [2] it was 1.9. In the case of `CCOC(=O)[C@H](Cc1ccc(OCCC(=O)Nc2ccccc2C(F)(F)F)cc1)NC(C)=O`, the Fold change in assay [1] came out at 1; in assay [2], 1.8. On the same counts, the results for `CCN(CCOc1ccc(C[C@H](NC(C)=O)C(=O)O)cc1)c1cccc(C)c1` are 3.2 and 1.4.

Regarding `CCOC(=O)[C@H](Cc1ccc(OCCN(CC)c2cccc(C)c2)cc1)NC(C)=O`, the Fold change turned out to be 2.9 in assay [1] and 1.1 in assay [2]. Turning to `CCOC(=O)[C@H](Cc1ccc(OCc2c3ccccc3cc3ccccc23)cc1)NC(C)=O`, the figures for the Fold change in assay [1] and in assay [2] were 2.3 and 0.8, respectively. Take `CN(CCOc1ccc(CC2SC(=O)NC2=O)cc1)c1ccccn1` (stereo not given): the Fold change in assay [2] is 27.2. Take `CC(=O)N[C@@H](Cc1ccc(OCCOc2ccc(C(=O)c3ccc(Cl)cc3)cc2)cc1)C(=O)O`: the Fold change in assay [1] was found to be 4.6; in assay [2], 2.4. Consider `CC(=O)N[C@@H](Cc1ccc(OCCn2c3ccccc3c3ccccc32)cc1)C(=O)O`, for which the Fold change in assay [1] was 3.4; in assay [2], 4.2. Turning to `CCOC(=O)[C@H](Cc1ccc(OCCOc2ccc(C(=O)c3ccc(Cl)cc3)cc2)cc1)NC(C)=O`, the Fold change was 3.3 in assay [1] and 0.9 in assay [2].

As to `CCOC(=O)[C@H](Cc1ccc(OCc2ccc(OC)cc2)cc1)NC(C)=O`, the Fold change in assay [1] was found to be 2.4; in assay [2], 1.3. `CC(=O)N[C@@H](Cc1ccc(OCc2c3ccccc3cc3ccccc23)cc1)C(=O)O`: the figures for the Fold change in assay [1] and in assay [2] were 3.1 and 1.3, respectively. As for `CC(=O)N[C@@H](Cc1ccc(OCCC(=O)Nc2ccccc2C(F)(F)F)cc1)C(=O)O`, the Fold change in assay [1] was 2.5; in assay [2] it was 1.2.

With `CCOC(=O)[C@H](Cc1ccc(OCCn2c3ccccc3c3ccccc32)cc1)NC(C)=O`, the Fold change in assay [1] turned out to be 1.6; in assay [2], 5.4.

Regarding `COc1ccc(COc2ccc(C[C@H](NC(C)=O)C(=O)O)cc2)cc1`, the Fold change in assay [1] worked out at 4.4; in assay [2] it was 5.4. Consider `Cc1cccc(Nc2cc(Cl)nc(SCC(=O)O)n2)c1C`, for which the Fold change in assay [1] was 4.2. Regarding `CCOC(=O)[C@H](Cc1ccc(OCc2ccc(Cl)cc2)cc1)NC(C)=O`, the Fold change was 2 in assay [1] and 1 in assay [2].
